According to ChEMBL document CHEMBL4354826, “Structure-Based Discovery of SD-36 as a Potent, Selective, and Efficacious PROTAC Degrader of STAT3 Protein” (J Med Chem, 2019):
Calls of active or inactive are those of the source. The calls are words filed in the database; no cut-off is given here.

Key:
[1] = Antiproliferative activity against human MOLM16 cells assessed as reduction in cell viability incubated for 4 days by cell-titer glo luminescent assay; format: functional, cell-based; conditions: MOLM16, 96 h
In short: (§1)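 Viability assay: cells incubated with serially diluted compounds for 4 days, viability read by CellTiter-Glo luminescence; IC50 from concentration–response.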

[2] = molecular target: T1, Protein cereblon/Signal transducer and activator of transcription 3 (Homo sapiens, UniProt P40763+Q96SW2); assay: Protac activity at CRBN/STAT3 in human MOLM16 cells assessed as degradation of STAT3 up to 10 uM incubated for 4 hrs by Western blot analysis; format: cell-based
In short: (§2)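 Molm-16 cells treated 4 h with serially diluted compound. Lysates immunoblotted (SDS–PAGE, PVDF, 5% blocker/TBST, chemiluminescence) for total STAT3 and pSTAT3 Y705. DC50 taken as the concentration reducing total STAT3 by 50%.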
Target sequence in this assay (P40763 2-770 limits assumed): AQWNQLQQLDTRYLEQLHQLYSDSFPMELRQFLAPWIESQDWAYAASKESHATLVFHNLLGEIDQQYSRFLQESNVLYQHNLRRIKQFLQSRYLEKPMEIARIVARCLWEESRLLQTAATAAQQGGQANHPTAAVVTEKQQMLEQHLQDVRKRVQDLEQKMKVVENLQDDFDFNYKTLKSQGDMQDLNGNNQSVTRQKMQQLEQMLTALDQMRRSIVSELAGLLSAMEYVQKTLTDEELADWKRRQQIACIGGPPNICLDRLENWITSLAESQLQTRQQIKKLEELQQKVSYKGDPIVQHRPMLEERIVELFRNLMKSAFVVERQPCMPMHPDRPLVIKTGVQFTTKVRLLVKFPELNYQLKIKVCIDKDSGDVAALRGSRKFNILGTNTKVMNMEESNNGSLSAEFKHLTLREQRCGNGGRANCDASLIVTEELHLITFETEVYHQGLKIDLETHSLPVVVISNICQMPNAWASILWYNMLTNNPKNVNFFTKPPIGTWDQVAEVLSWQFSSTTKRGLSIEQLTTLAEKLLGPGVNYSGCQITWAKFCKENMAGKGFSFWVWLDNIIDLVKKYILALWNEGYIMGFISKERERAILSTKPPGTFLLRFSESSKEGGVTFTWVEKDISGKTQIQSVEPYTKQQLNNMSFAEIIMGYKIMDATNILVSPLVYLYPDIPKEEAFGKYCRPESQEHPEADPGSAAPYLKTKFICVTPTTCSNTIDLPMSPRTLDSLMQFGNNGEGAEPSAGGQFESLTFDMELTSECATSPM
Target sequence in this assay (Q96SW2 whole entry partner): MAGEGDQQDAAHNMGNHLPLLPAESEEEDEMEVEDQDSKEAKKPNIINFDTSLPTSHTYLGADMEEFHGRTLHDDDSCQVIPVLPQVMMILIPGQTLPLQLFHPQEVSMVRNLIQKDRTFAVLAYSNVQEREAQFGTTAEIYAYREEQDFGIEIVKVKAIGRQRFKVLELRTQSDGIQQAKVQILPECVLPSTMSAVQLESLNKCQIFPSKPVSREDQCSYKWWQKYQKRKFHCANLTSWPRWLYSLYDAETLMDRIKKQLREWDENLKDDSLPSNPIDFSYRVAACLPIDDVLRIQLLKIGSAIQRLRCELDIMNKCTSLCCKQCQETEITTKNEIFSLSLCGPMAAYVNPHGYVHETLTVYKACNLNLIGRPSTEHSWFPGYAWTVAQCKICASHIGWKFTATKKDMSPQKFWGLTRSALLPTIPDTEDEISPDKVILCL

[3] = molecular target: T1, Protein cereblon/Signal transducer and activator of transcription 3; assay: Protac activity at CRBN/STAT3 in human MOLM16 cells assessed as degradation of STAT3 incubated for 4 hrs by Western blot analysis; format: cell-based; in short: as §2
[4] = molecular target: T1, Protein cereblon/Signal transducer and activator of transcription 3; assay: Protac activity at CRBN/STAT3 in human MOLM16 cells assessed as degradation of phosphorylated STAT3 Y705 upto 10 uM incubated for 4 hrs by Western blot analysis; format: cell-based; in short: as §2
Target sequence in this assay (P40763 2-770 limits assumed): as the sequence (P40763 2-770 limits assumed) above
Target sequence in this assay (Q96SW2 whole entry partner): as the sequence (Q96SW2 whole entry partner) above

[5] = molecular target: T2, Signal transducer and activator of transcription 3 (Homo sapiens, UniProt P40763); assay: Potency index, ratio of Ki of CJ-887 to Ki of compound for binding affinity to recombinant human His/SUMO-tagged STAT3 (127 to 688 residues) expressed in Escherichia coli Rosetta (DE3) incubated for 1 hr by fluorescence polarization assay
T2 sequence (P40763 whole entry, the tested form may be a part): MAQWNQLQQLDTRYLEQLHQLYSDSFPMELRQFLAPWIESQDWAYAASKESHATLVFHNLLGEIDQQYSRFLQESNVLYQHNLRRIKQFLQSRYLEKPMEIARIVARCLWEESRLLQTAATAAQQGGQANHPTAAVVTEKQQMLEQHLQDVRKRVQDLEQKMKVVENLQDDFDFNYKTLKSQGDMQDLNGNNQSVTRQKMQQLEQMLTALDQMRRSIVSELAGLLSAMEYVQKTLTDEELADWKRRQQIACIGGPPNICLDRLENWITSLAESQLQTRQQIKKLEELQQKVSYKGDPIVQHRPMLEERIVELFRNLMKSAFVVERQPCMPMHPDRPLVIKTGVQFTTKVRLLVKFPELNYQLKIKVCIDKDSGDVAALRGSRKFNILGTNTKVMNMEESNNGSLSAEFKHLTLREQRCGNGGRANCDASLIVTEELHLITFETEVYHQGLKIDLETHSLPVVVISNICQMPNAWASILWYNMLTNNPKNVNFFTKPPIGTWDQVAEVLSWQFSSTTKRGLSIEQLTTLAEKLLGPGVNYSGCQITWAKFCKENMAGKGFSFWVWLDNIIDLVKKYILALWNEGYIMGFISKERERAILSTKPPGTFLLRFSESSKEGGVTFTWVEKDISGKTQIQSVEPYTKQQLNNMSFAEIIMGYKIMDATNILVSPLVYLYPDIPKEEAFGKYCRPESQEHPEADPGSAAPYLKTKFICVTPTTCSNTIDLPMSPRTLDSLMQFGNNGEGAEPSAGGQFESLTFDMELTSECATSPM

[6] = molecular target: T2, Signal transducer and activator of transcription 3; assay: Binding affinity to recombinant human His/SUMO-tagged STAT3 (127 to 688 residues) expressed in Escherichia coli Rosetta (DE3) incubated for 1 hr by fluorescence polarization assay
SU-DHL-1 = assay: Antiproliferative activity against human SUDHL1 cells assessed as reduction in cell viability incubated for 4 days by cell-titer glo luminescent assay; format: functional, cell-based; conditions: SU-DHL-1, 96 h; in short: as §1
[7] = molecular target: T1, Protein cereblon/Signal transducer and activator of transcription 3; assay: Protac activity at CRBN/STAT3 in human SUDHL1 cells assessed as degradation of STAT3 upto 5 uM incubated for 16 hrs by Western blot analysis; format: cell-based
Target sequence in this assay (P40763 2-770 limits assumed): as the sequence (P40763 2-770 limits assumed) above
Target sequence in this assay (Q96SW2 whole entry partner): as the sequence (Q96SW2 whole entry partner) above

[8] = molecular target: T1, Protein cereblon/Signal transducer and activator of transcription 3; assay: Protac activity at CRBN/STAT3 in human SUDHL1 cells assessed as degradation of STAT3 incubated for 16 hrs by Western blot analysis; format: cell-based
Target sequence in this assay (P40763 whole entry): as the sequence (P40763 whole entry, the tested form may be a part) above
Target sequence in this assay (Q96SW2 whole entry): as the sequence (Q96SW2 whole entry partner) above

[9] = molecular target: T1, Protein cereblon/Signal transducer and activator of transcription 3; assay: Protac activity at CRBN/STAT3 in human SUDHL1 cells assessed as degradation of phosphorylated STAT3 Y705 upto 5 uM incubated for 16 hrs by Western blot analysis; format: cell-based
Target sequence in this assay (P40763 2-770 limits assumed): as the sequence (P40763 2-770 limits assumed) above
Target sequence in this assay (Q96SW2 whole entry partner): as the sequence (Q96SW2 whole entry partner) above

[10] = molecular target: T1, Protein cereblon/Signal transducer and activator of transcription 3; assay: Protac activity at CRBN/STAT3 in human MOLM16 cells assessed as degradation of STAT3 at 1 uM incubated for 4 hrs by Western blot analysis; format: cell-based; in short: as §2
Target sequence in this assay (P40763 2-770 limits assumed): as the sequence (P40763 2-770 limits assumed) above
Target sequence in this assay (Q96SW2 whole entry partner): as the sequence (Q96SW2 whole entry partner) above

[11] = molecular target: T1, Protein cereblon/Signal transducer and activator of transcription 3; assay: Protac activity at CRBN/STAT3 in human MOLM16 cells assessed as degradation of phosphorylated STAT3 Y705 at 1 uM incubated for 4 hrs by Western blot analysis; format: cell-based; in short: as §2
Target sequence in this assay (P40763 2-770 limits assumed): as the sequence (P40763 2-770 limits assumed) above
Target sequence in this assay (Q96SW2 whole entry partner): as the sequence (Q96SW2 whole entry partner) above

SMILES | IC50 [1] | DC50 [3] | other results
NC(=O)CC[C@H](NC(=O)[C@@H]1CC[C@@H]2CCN(C(=O)CCCCCC#Cc3cccc4c3CN(C3CCC(=O)NC3=O)C4=O)C[C@H](NC(=O)c3cc4cc(CP(=O)(O)O)ccc4[nH]3)C(=O)N21)C(=O)NC(c1ccccc1)c1ccccc1 (some centres undefined) | > 2000 nM | > 10000 nM | Activity [2]: inactive; Activity [4]: inactive
NC(=O)CC[C@H](NC(=O)[C@@H]1CC[C@@H]2CCN(C(=O)CCCCCCCCC#Cc3cccc4c3CN(C3CCC(=O)NC3=O)C4=O)C[C@H](NC(=O)c3cc4cc(C(F)(F)P(=O)(O)O)ccc4[nH]3)C(=O)N21)C(=O)NC(c1ccccc1)c1ccccc1 (some centres undefined) | 42 nM | 150 nM | 
NC(=O)CC[C@H](NC(=O)[C@@H]1CC[C@@H]2CCCC[C@H](NC(=O)c3cc4cc(C(F)(F)P(=O)(O)O)ccc4[nH]3)C(=O)N21)C(=O)NCc1ccccc1 |  |  | Ratio Ki [5]: 7; Ki [6]: 7 nM
NC(=O)CC[C@H](NC(=O)[C@@H]1CC[C@@H]2CCN(C(=O)CCCCCC#Cc3cccc4c3CN(C3CCC(=O)NC3=O)C4=O)C[C@H](NC(=O)c3cc4cc(OP(=O)(O)O)ccc4[nH]3)C(=O)N21)C(=O)NC(c1ccccc1)c1ccccc1 (some centres undefined) | > 2000 nM | > 10000 nM | Activity [2]: inactive; Activity [4]: inactive
NC(=O)CC[C@H](NC(=O)[C@@H]1CC[C@@H]2CCN(C(=O)CCCCCC#Cc3cccc4c3C(=O)N(C3CCC(=O)NC3=O)C4=O)C[C@H](NC(=O)c3cc4cc(C(F)(F)P(=O)(O)O)ccc4[nH]3)C(=O)N21)C(=O)NC(c1ccccc1)c1ccccc1 (some centres undefined) | 582 nM | 3540 nM | IC50 (SU-DHL-1): > 10000 nM; Activity [7]: inactive; DC50 [8]: > 10000 nM; Activity [9]: inactive
NC(=O)CC[C@H](NC(=O)[C@@H]1CC[C@@H]2CCN(C(=O)CCCCCC#Cc3ccc4c(c3)CN(C3CCC(=O)NC3=O)C4=O)C[C@H](NC(=O)c3cc4cc(C(F)(F)P(=O)(O)O)ccc4[nH]3)C(=O)N21)C(=O)NC(c1ccccc1)c1ccccc1 (some centres undefined) | 104 nM | 410 nM | 
NC(=O)CC[C@H](NC(=O)[C@@H]1CC[C@@H]2CCN(C(=O)CCCCCCNc3cccc4c3CN(C3CCC(=O)NC3=O)C4=O)C[C@H](NC(=O)c3cc4cc(C(F)(F)P(=O)(O)O)ccc4[nH]3)C(=O)N21)C(=O)NC(c1ccccc1)c1ccccc1 (some centres undefined) | 59 nM | 90 nM | 
NC(=O)CC[C@H](NC(=O)[C@@H]1CC[C@@H]2CCN(C(=O)CCCn3cc(C#Cc4cccc5c4CN(C4CCC(=O)NC4=O)C5=O)cn3)C[C@H](NC(=O)c3cc4cc(C(F)(F)P(=O)(O)O)ccc4[nH]3)C(=O)N21)C(=O)NC(c1ccccc1)c1ccccc1 (some centres undefined) | 232 nM | 250 nM | 
NC(=O)CC[C@H](NC(=O)[C@@H]1CC[C@@H]2CCCC[C@H](NC(=O)c3cc4cc(OP(=O)(O)O)ccc4[nH]3)C(=O)N21)C(=O)NCc1ccccc1 |  |  | Ratio Ki [5]: 2; Ki [6]: 25 nM
NC(=O)CC[C@H](NC(=O)[C@@H]1CC[C@@H]2CCN(C(=O)CCCCCCCc3cccc4c3CN(C3CCC(=O)NC3=O)C4=O)C[C@H](NC(=O)c3cc4cc(C(F)(F)P(=O)(O)O)ccc4[nH]3)C(=O)N21)C(=O)NC(c1ccccc1)c1ccccc1 (some centres undefined) | 63 nM | 160 nM | 
CN1CC[C@H]2CC[C@@H](C(=O)N[C@@H](CCC(N)=O)C(=O)NC(c3ccccc3)c3ccccc3)N2C(=O)[C@@H](NC(=O)c2cc3cc(C(F)(F)P(=O)(O)O)ccc3[nH]2)C1 |  |  | Ki [6]: 12 nM
NC(=O)CC[C@H](NC(=O)[C@@H]1CC[C@@H]2CCN(C(=O)CCCCCCC#Cc3cccc4c3CN(C3CCC(=O)NC3=O)C4=O)C[C@H](NC(=O)c3cc4cc(C(F)(F)P(=O)(O)O)ccc4[nH]3)C(=O)N21)C(=O)NC(c1ccccc1)c1ccccc1 (some centres undefined) | 25 nM | 90 nM | 
NC(=O)CC[C@H](NC(=O)[C@@H]1CC[C@@H]2CCN(C(=O)N3CCC(CCC#Cc4cccc5c4CN(C4CCC(=O)NC4=O)C5=O)CC3)C[C@H](NC(=O)c3cc4cc(C(F)(F)P(=O)(O)O)ccc4[nH]3)C(=O)N21)C(=O)NC(c1ccccc1)c1ccccc1 (some centres undefined) | 99 nM | 180 nM | 
NC(=O)CC[C@H](NC(=O)[C@@H]1CC[C@@H]2CCN(C(=O)c3cnn(CCCC#Cc4cccc5c4CN(C4CCC(=O)NC4=O)C5=O)c3)C[C@H](NC(=O)c3cc4cc(C(F)(F)P(=O)(O)O)ccc4[nH]3)C(=O)N21)C(=O)NC(c1ccccc1)c1ccccc1 (some centres undefined) | 241 nM | 180 nM | 
NC(=O)CC[C@H](NC(=O)[C@@H]1CC[C@@H]2CCN(C(=O)CCCC#Cc3cccc4c3CN(C3CCC(=O)NC3=O)C4=O)C[C@H](NC(=O)c3cc4cc(C(F)(F)P(=O)(O)O)ccc4[nH]3)C(=O)N21)C(=O)NC(c1ccccc1)c1ccccc1 (some centres undefined) | 950 nM | 2630 nM | Activity [10]: inactive; Activity [11]: inactive; Activity [3]: Dose-dependent effect
CC(=O)N1CC[C@H]2CC[C@@H](C(=O)N[C@@H](CCC(N)=O)C(=O)NC(c3ccccc3)c3ccccc3)N2C(=O)[C@@H](NC(=O)c2cc3cc(CP(=O)(O)O)ccc3[nH]2)C1 |  |  | Ki [6]: 584 nM
NC(=O)CC[C@H](NC(=O)[C@@H]1CC[C@@H]2CCN(C(=O)CCCCCC#Cc3cccc4c3CN(C3CCC(=O)NC3=O)C4=O)C[C@H](NC(=O)c3cc4cc(C(F)(F)P(=O)(O)O)ccc4[nH]3)C(=O)N21)C(=O)NCc1ccccc1 (some centres undefined) | 210 nM | 220 nM | IC50 (SU-DHL-1): 3240 nM; DC50 [8]: 55 nM
CC(=O)N1CC[C@H]2CC[C@@H](C(=O)N[C@@H](CCC(N)=O)C(=O)NC(c3ccccc3)c3ccccc3)N2C(=O)[C@@H](NC(=O)/C=C(\C)c2ccc(C(F)(F)P(=O)(O)O)cc2)C1 |  |  | Ki [6]: 164 nM
CC(=O)N1CC[C@H]2CC[C@@H](C(=O)N[C@@H](CCC(N)=O)C(=O)NC(c3ccccc3)c3ccccc3)N2C(=O)[C@@H](NC(=O)c2cc3cc(OP(=O)(O)O)ccc3[nH]2)C1 |  |  | Ki [6]: 33 nM
NC(=O)CC[C@H](NC(=O)[C@@H]1CC[C@@H]2CCN(C(=O)OCCCCC#Cc3cccc4c3CN(C3CCC(=O)NC3=O)C4=O)C[C@H](NC(=O)c3cc4cc(C(F)(F)P(=O)(O)O)ccc4[nH]3)C(=O)N21)C(=O)NC(c1ccccc1)c1ccccc1 (some centres undefined) | 128 nM | 240 nM | IC50 (SU-DHL-1): 2370 nM; DC50 [8]: 49 nM
NC(=O)CC[C@H](NC(=O)[C@@H]1CC[C@@H]2CCN(C(=O)CCCCCC#Cc3ccc4c(c3)C(=O)N(C3CCC(=O)NC3=O)C4)C[C@H](NC(=O)c3cc4cc(C(F)(F)P(=O)(O)O)ccc4[nH]3)C(=O)N21)C(=O)NC(c1ccccc1)c1ccccc1 (some centres undefined) | 711 nM | 360 nM | 
CNC(=O)[C@H](CCC(N)=O)NC(=O)[C@@H]1CC[C@@H]2CCN(C(=O)CCCCCC#Cc3cccc4c3CN(C3CCC(=O)NC3=O)C4=O)C[C@H](NC(=O)c3cc4cc(C(F)(F)P(=O)(O)O)ccc4[nH]3)C(=O)N21 (some centres undefined) | 226 nM | 640 nM | IC50 (SU-DHL-1): > 10000 nM; DC50 [8]: 890 nM
CC(=O)N1CC[C@H]2CC[C@@H](C(=O)N[C@@H](CCC(N)=O)C(=O)NCc3ccccc3)N2C(=O)[C@@H](NC(=O)c2cc3cc(C(F)(F)P(=O)(O)O)ccc3[nH]2)C1 |  |  | Ki [6]: 14 nM
NC(=O)CC[C@H](NC(=O)[C@@H]1CC[C@@H]2CCN(CCCCCCC#Cc3cccc4c3CN(C3CCC(=O)NC3=O)C4=O)C[C@H](NC(=O)c3cc4cc(C(F)(F)P(=O)(O)O)ccc4[nH]3)C(=O)N21)C(=O)NC(c1ccccc1)c1ccccc1 (some centres undefined) | 147 nM | 650 nM | IC50 (SU-DHL-1): > 10000 nM; DC50 [8]: 919 nM
NC(=O)CC[C@H](NC(=O)[C@@H]1CC[C@@H]2CCN(C(=O)CCCCC#Cc3cccc4c3CN(C3CCC(=O)NC3=O)C4=O)C[C@H](NC(=O)c3cc4cc(C(F)(F)P(=O)(O)O)ccc4[nH]3)C(=O)N21)C(=O)NC(c1ccccc1)c1ccccc1 (some centres undefined) | 78 nM | 260 nM | 
NC(=O)CC[C@H](NC(=O)[C@@H]1CC[C@@H]2CCN(C(=O)CC(=O)N3CCC(C#Cc4cccc5c4CN(C4CCC(=O)NC4=O)C5=O)CC3)C[C@H](NC(=O)c3cc4cc(C(F)(F)P(=O)(O)O)ccc4[nH]3)C(=O)N21)C(=O)NC(c1ccccc1)c1ccccc1 (some centres undefined) | 67 nM | 380 nM | 
CN1CC[C@H]2CC[C@@H](C(=O)N[C@@H](CCC(N)=O)C(=O)NCc3ccccc3)N2C(=O)[C@@H](NC(=O)c2cc3cc(C(F)(F)P(=O)(O)O)ccc3[nH]2)C1 |  |  | Ki [6]: 14 nM
NC(=O)CC[C@H](NC(=O)[C@@H]1CC[C@@H]2CCN(C(=O)CCN3CCC(C#Cc4cccc5c4CN(C4CCC(=O)NC4=O)C5=O)CC3)C[C@H](NC(=O)c3cc4cc(C(F)(F)P(=O)(O)O)ccc4[nH]3)C(=O)N21)C(=O)NC(c1ccccc1)c1ccccc1 (some centres undefined) | 360 nM | 2470 nM | 
